Measured values: ChEMBL document CHEMBL2034823, “Synthesis and antiviral activity of certain second generation methylenecyclopropane nucleosides” (Bioorg Med Chem, 2012)

Tests used:
[1] = tested on: Human alphaherpesvirus 3; test: Antiviral activity against VZV infected in human HFF cells assessed as reduction in cytopathic effect after 7 days by crystal violet staining; type: functional, organism-based; conditions: Human alphaherpesvirus 3, HFF, 168 h
[2] = tested on: Human betaherpesvirus 5; test: Antiviral activity against HCMV infected in human HFF cells assessed as reduction in cytopathic effect after 8 days by plaque reduction assay; type: functional, organism-based; conditions: Human betaherpesvirus 5, HFF, 192 h
Outline: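 HFF monolayers seeded 2 days ahead and infected with AD169 at about 30 plaques per well, with 1 h adsorption. Compound was then added in MEM with 2% FBS, L-glutamine, penicillin, gentamycin and pooled human gamma globulin. After 8 days, neutral red stain and plaque counts by stereomicroscope. EC50 interpolated. Duplicate wells.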

[3] = Cytotoxicity against human MOLT3 cells after 7 days by Cell-Titer Glo assay; type: cell-based, MOLT-3
Outline: (§1)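 Uninfected Akata, BCBL1, HSB-2 or MOLT-3 cells incubated with compound for seven days under the matching antiviral-assay conditions. CellTiter-Glo added and luminescence read. CC50 is the concentration reducing cell number by 50%.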

[4] = tested on: Human gammaherpesvirus 8; test: Antiviral activity against HHV-8 infected in human BCBL1 cells assessed as reduction in viral DNA after 7 days by qPCR analysis; type: functional, organism-based; conditions: Human gammaherpesvirus 8, BCBL1, 168 h
Outline: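 BCBL1 cells kept in RPMI 1640 with 10% FBS, penicillin, gentamycin and L-glutamine. Lytic infection induced with phorbol 12-myristate 13-acetate, then cells added to triplicate compound dilutions. Incubation 7 days at 37 °C in humidified CO2. EC50 is the concentration halving viral DNA accumulation.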

[5] = Cytotoxicity against human HSB2 cells after 7 days by Cell-Titer Glo assay; type: cell-based, CCRF-HSB-2; outline: as §1
[6] = Antiviral activity against HHV-6A infected in human HSB2 cells assessed as reduction in viral DNA after 7 days by hybridization assay; type: functional, cell-based, Human herpesvirus 6A; conditions: Human betaherpesvirus 6A, HSB2, 168 h
Outline: (§2)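 Compound serially diluted in medium. Uninfected HSB-2 cells were infected with HHV-6A (GS)-infected HSB-2 cells, and Molt-3 cells with HHV-6B (Z29)-infected Molt-3 cells. Incubation 7 days at 37 °C. Lysis in 4.5 M NaCl/1.2 M NaOH, then transfer to nylon membrane. Viral DNA quantified by digoxigenin-probe hybridization and EC50 calculated. Duplicate wells.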

[7] = Cytotoxicity against human Akata cells after 7 days by Cell-Titer Glo assay; type: cell-based; outline: as §1
[8] = tested on: Human gammaherpesvirus 4; test: Antiviral activity against EBV Akata infected in human Akata cells assessed as reduction in viral DNA after 72 hrs by hybridization assay; type: functional, organism-based; conditions: human gammaherpesvirus 4, Akata
Outline: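 Akata cells kept in RPMI 1640 with 10% FBS, L-glutamine, penicillin and gentamicin. Latent infection was switched to productive by adding goat anti-human IgG, and cells were seeded into compound dilutions made in growth medium. After 72 h the DNA was denatured and blotted onto nylon membrane. Viral DNA was measured with a digoxigenin-labeled probe plus anti-hapten antibody. EC50 is the concentration halving viral DNA. Duplicate wells.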

[9] = tested on: Human alphaherpesvirus 1; test: Antiviral activity against HSV-1 infected in human HFF cells assessed as reduction in cytopathic effect after 3 days by crystal violet staining; type: functional, organism-based; conditions: Human alphaherpesvirus 1, HFF, 72 h
Outline: (§3)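 Compound diluted over HFF monolayers, then HSV-1 (E-377) or HSV-2 (MS) added at MOI about 0.01 PFU/cell. Held 3 days in humidified 5% CO2. Stained 4 h with 0.1% crystal violet in formalin, rinsed, dried 24 h, and absorbance read at 595 nm. EC50 is 50% CPE reduction. Duplicate wells.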

[10] = Cytotoxicity against human BCBL1 cells after 7 days by Cell-Titer Glo assay; type: cell-based; outline: as §1
[11] = Cytotoxicity against human HFF cells after 3 to 8 days by crystal voilet staining; type: cell-based
Outline: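 Uninfected HFF cells exposed to the same concentrations as in the CPE assays (3 days for HSV, 7 for VZV, […]). Stained with crystal violet. CC50 is the concentration reducing cell number by 50%. Duplicate wells.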

[12] = tested on: Human alphaherpesvirus 2; test: Antiviral activity against HSV-2 infected in human HFF cells assessed as reduction in cytopathic effect after 3 days by crystal violet staining; type: functional, organism-based; conditions: Human alphaherpesvirus 2, HFF, 72 h; outline: as §3
[13] = Antiviral activity against HHV-6B infected in human Molt3 cells assessed as reduction in viral DNA after 7 days by hybridization assay; type: functional, cell-based, Human herpesvirus 6B; conditions: Human betaherpesvirus 6B, MOLT-3, 168 h; outline: as §2

IC50 [1] [µM] | IC50 [2] [µM] | IC50 [4] [µM] | IC50 [6] [µM] | IC50 [8] [µM] | IC50 [9] [µM] | IC50 [12] [µM] | IC50 [13] [µM] | SMILES | CC50 at 168 h [3] [µM] | CC50 at 168 h [5] [µM] | CC50 at 168 h [7] [µM] | CC50 at 168 h [10] [µM] | CC50 [11] [µM]
> 60 | 24 | 71 | > 20 | > 20 | > 60 | > 60 | > 20 | Nc1nc(NC2CC2)c2ncn(/C=C3/CC3(CO)CO)c2n1 | > 20 | > 20 | > 20 | 71.5 | > 300
> 300 | > 300 | 62 | > 20 | > 24 | > 300 | > 300 | > 20 | CNc1nc(N)nc2c1ncn2/C=C1/CC1(CO)CO | > 20 | > 20 | > 24 | 67 | 265
> 300 | > 300 | > 20 | > 20 | > 24 | > 300 | > 300 | – | CCCNc1nc(N)nc2c1ncn2/C=C1/CC1(CO)CO | – | > 20 | > 24 | > 20 | > 300
> 300 | 160 | > 20 | > 20 | > 24 | > 300 | > 300 | – | CC(C)Nc1nc(N)nc2c1ncn2/C=C1/CC1(CO)CO | – | > 20 | > 24 | > 20 | > 300
> 300 | > 60 | > 20 | > 20 | > 24 | > 300 | > 300 | > 20 | CCCCNc1nc(N)nc2c1ncn2/C=C1/CC1(CO)CO | > 20 | > 20 | > 24 | > 20 | > 300
> 300 | > 300 | > 20 | > 20 | > 24 | > 300 | > 300 | – | CC(C)CNc1nc(N)nc2c1ncn2/C=C1/CC1(CO)CO | – | > 20 | > 24 | > 20 | > 300
> 60 | > 60 | 63 | > 20 | > 20 | > 60 | > 60 | > 20 | Nc1nc(NC2CCCC2)c2ncn(/C=C3/CC3(CO)CO)c2n1 | > 20 | > 20 | > 20 | 71.7 | > 300
> 300 | > 300 | > 20 | > 20 | > 24 | > 300 | > 300 | – | Nc1nc(NC2CCCCC2)c2ncn(/C=C3/CC3(CO)CO)c2n1 | – | > 20 | > 24 | > 20 | > 300
> 60 | > 60 | – | > 20 | > 24 | > 300 | > 300 | > 20 | Nc1nc(NCc2ccccc2)c2ncn(/C=C3/CC3(CO)CO)c2n1 | > 20 | > 20 | > 24 | 19.9 | > 300
180 | > 300 | > 20 | > 20 | > 24 | > 300 | > 300 | – | CN(C)c1nc(N)nc2c1ncn2/C=C1/CC1(CO)CO | – | > 20 | > 24 | > 20 | > 300
> 300 | > 300 | > 20 | > 20 | > 24 | > 300 | > 300 | – | Nc1nc(N2CCCC2)c2ncn(/C=C3/CC3(CO)CO)c2n1 | – | > 20 | > 24 | > 20 | > 300
> 300 | > 300 | > 20 | > 20 | > 24 | > 300 | > 300 | – | Nc1nc(N2CCOCC2)c2ncn(/C=C3/CC3(CO)CO)c2n1 | – | > 20 | > 24 | > 20 | > 300
> 100 | 1.6 | > 20 | > 20 | 11.9 | > 300 | > 300 | 11.2 | CCOc1nc(N)nc2c1ncn2/C=C1/CC1(CO)CO | > 20 | > 20 | > 20 | > 20 | > 300
2.9 | 1.1 | 16 | 18 | 8.9 | > 300 | > 300 | 6.6 | CCCOc1nc(N)nc2c1ncn2/C=C1/CC1(CO)CO | > 20 | > 20 | > 20 | > 20 | > 300
> 300 | 1.1 | 17 | > 20 | 11 | > 300 | > 300 | 11.4 | C=CCOc1nc(N)nc2c1ncn2/C=C1/CC1(CO)CO | > 20 | > 20 | > 20 | > 20 | > 300
> 100 | 1.6 | > 20 | > 20 | 1.6 | > 300 | > 300 | 3.2 | CCCCOc1nc(N)nc2c1ncn2/C=C1/CC1(CO)CO | > 20 | > 20 | > 20 | > 20 | > 300
– | 3.9 | > 20 | > 20 | 7.3 | > 300 | > 300 | 9.5 | CCCCCCOc1nc(N)nc2c1ncn2/C=C1/CC1(CO)CO | > 20 | > 20 | > 20 | > 20 | > 200
> 50 | 31 | > 20 | > 20 | 2.3 | > 300 | > 300 | – | CC(C)CSc1nc(N)nc2c1ncn2/C=C1/CC1(CO)CO | – | 60 | > 20 | > 20 | > 300
7.4 | 2.8 | 13 | > 20 | 1 | > 300 | > 300 | > 20 | COc1nc(N)nc2nc[nH]c12 | > 20 | > 20 | > 20 | 51 | 171
– | – | – | – | – | 2.9 | 2.8 | – | Nc1nc2c(ncn2COCCO)c(=O)[nH]1 [ACYCLOVIR] | – | – | – | – | > 300
– | 2.1 | – | – | – | – | – | – | Nc1nc2c(ncn2COC(CO)CO)c(=O)[nH]1 [GANCICLOVIR] | – | – | – | – | > 300
